In PMC6607903 (Clinical cancer research : an official journal of the …, 2015):

Key:
[1] = assay type: in vivo
[2] = Plasma pharmacokinetics of CUDC-101 and metabolite in patients; assay type: in vivo, human; details: for AUC(0-t) / Cmax / Tmax / Vd / clearance / half-life: human, iv
locally advanced HNSCC = assay: Response evaluation; assay type: in vivo, human
How it was run: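 Test compound was infused IV over 1 h, Mon/Wed/Fri, for one week before radiation and then through weeks 1–7. Cisplatin 100 mg/m2 was given on days 2, 23 and 44 (adjustable to 40 mg/m2/week), never on the same day. IMRT delivered 70 Gy in 2 Gy daily fractions to gross disease and 56 Gy in 1.6 Gy fractions to the elective neck. Response was scored by RECIST 1.1 plus site-investigator overall assessment from imaging, PET/CT 12 weeks post-therapy, examination and histology.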

EGFR = assay: IHC of phosphorylated EGFR in paired tumor biopsies; assay type: in vivo, human; details: 2 pairs, 275 mg/m^2
How it was run: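 Post-dose tumour biopsies were taken 60±30 min after the end of a 1-h IV infusion of test compound on day −5 or −3, and paired with pre-treatment archival tumour. Staining was done on 5-μm paraffin sections. Antigen retrieval used 10mM Tris, 1mM EDTA, 0.05% Tween 20, pH 9.0, at 95°C for 10 min then 90°C for 5 min. Primary antibody was anti-pEGFR Y1068.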

[3] = monotherapy; cited from earlier work
[4] = tested on: HPV-negative head and neck cancer cell lines; details: cited from earlier work
Akt = details: compared with erlotinib or SAHA alone; cited from earlier work

## C#Cc1cccc(Nc2ncnc3cc(OC)c(OCCCCCCC(=O)NO)cc23)c1 [CUDC-101, 7-(4-(3-ethylnylphenylamino)-7-methoxyquinazolin-6-yloxy)-N-hydroxyheptanamide]
[1]; human, in vivo, 1 week
  Single adverse event (discontinuation) at dose level 1: grade 2 joint pain and myalgia
[1]; human, in vivo, 8 weeks
  Patients who experienced a serious adverse event (SAE): 7
[1]; in vivo
  Patients who experienced at least one AE: All patients
  Patients with an SAE considered related to any agent: Five
[2]; 225 vs 275 mg/m^2
  Dose dependent increase in exposure or peak concentration: no clear dose dependent increase
[2]; IV 3 times per week, days −7 to 43
  Accumulation with this dosing regimen: low probability of accumulation
[2]; plasma, 225 mg/m2
  AUC(0-t): 9920 ng·h/mL
  Cmax: 13100 ng/mL
  Tmax: 0.542 h
  Vd: 26.6 L
  clearance: 938 mL/min
  half-life: 2.83 h
[2]; plasma, 225 mg/m^2
  AUC(0-t): 7110 ng·h/mL
  Cmax: 8890 ng/mL
  Tmax: 1.25 h
  Vd: 54.4 L
  clearance: 895 mL/min
  half-life: 3.91 h
[2]; plasma, 275 mg/m2
  AUC(0-t): 8000 ng·h/mL
  Cmax: 7890 ng/mL
  Tmax: 0.5 h
  Vd: 42.3 L
  clearance: 1060 mL/min
  half-life: 2.88 h
[2]; plasma, 275 mg/m^2
  AUC(0-t): 7770 ng·h/mL
  Cmax: 7820 ng/mL
  Tmax: 0.742 h
  Vd: 76 L
  clearance: 1020 mL/min
  half-life: 6.41 h
[2]; plasma, IV 3 times per week
  Peak concentrations and exposure between days −7 and 43: similar
[2]; plasma, all subjects
  Exposure to the parent compound compared to its metabolite: greater in all subjects
Locally advanced HNSCC; 11 patients, combination with cisplatin and radiation
  Post-treatment clinical assessment: stable, patients (%): 4 (37%)
Locally advanced HNSCC; median of 1.47 (0.68 – 2.3) years of follow-up
  Patients progression free: 90%
EGFR
  Phosphorylation of EGFR (Y1068 and Y1173) in tumor biopsies: trend of EGFR inhibition
[3]
  MTD as a single agent: 275 mg/m^2
[4]
  Activity in HPV-negative head and neck cancer cell lines: has activity
Akt
  Phosphorylation of Akt: reduced phosphorylation of Akt

## N.N.[Cl][Pt][Cl] [Cisplatin, reference compound]
[1]; Dose Level 1, 225 mg/m^2 CUDC-101, agent Cisplatin/Radiation
  SAE: Failure to thrive: 1 (25%)
